According to ChEMBL document CHEMBL4257585, “Structure-Activity Relationships of Photoswitchable Diarylethene-Based β-Hairpin Peptides as Membranolytic Antimicrobial and Anticancer Agents” (J Med Chem, 2018):
≈ marks a conversion by molar mass, not a printed value.

Assays:
[1] = tested on: Bacillus subtilis; test: Antimicrobial activity against Bacillus subtilis DSM 347 after 22 hrs by resazurin dye based spectrophotometry; type: functional; details: DSM 347, 22 h
Summary of the method: (§1)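 2-fold broth microdilution in Mueller–Hinton medium; peptide stocks 1024 μg/mL in 50% ethanol. Exponential-phase cultures diluted to OD550 0.2, then 1:100 (B. subtilis) or 1:1000 (E. coli), giving 5 × 10^5 CFU/mL per well. Incubated 22 h, 37 °C, static; then resazurin (0.2 mg/mL solution) added for 2 h at 37 °C, read visually and spectrophotometrically. Tested in both photoforms.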

[2] = Therapeutic index, ratio of HC50 for human RBC to MIC for Bacillus subtilis DSM 347; type: toxicity; details: human red blood cells versus Bacillus subtilis DSM 347
Summary of the method: (§2)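 Ratio of HC50 (RBC) to HeLa IC50 or to MIC against B. subtilis or E. coli; values measured in mg/mL and recalculated to μM, 2-fold dilution without curve fitting, accuracy within a factor of 2.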

[3] = Selective ratio of HC50 for human RBC to IC50 for human HeLa cells; type: toxicity; details: human red blood cells versus HeLa cells; summary of the method: as §2
[4] = Therapeutic index, ratio of HC50 for human RBC to MIC for Escherichia coli DSM 1103; type: toxicity; details: human red blood cells versus Escherichia coli DSM 1103; summary of the method: as §2
[5] = tested on: HeLa; test: Cytotoxicity against human HeLa cells assessed as reduction in cell viability after 24 hrs by MTT assay; type: functional, cell-based
Summary of the method: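 HeLa cells seeded at about 5 × 10^4 cells/mL in DMEM with 10% FBS, 2 mM glutamine, gentamicin; 24 h adaptation (37 °C, 5% CO2), then 24 h peptide exposure. MTT 4 h, formazan in DMSO read at 570 nm. 2-fold series 256–0.5 (open) or 512–1 μg/mL (closed), four repetitions; IC50 extrapolated from killing curves. Closed form handled in dim light.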

[6] = tested on: Escherichia coli; test: Antimicrobial activity against Escherichia coli DSM 1103 after 22 hrs by resazurin dye based spectrophotometry; type: functional; details: DSM 1103, 22 h; summary of the method: as §1
[7] = Hemolytic activity against human RBC assessed as hemolysis after 30 mins by colorimetric method; type: ADME, cell-based, Erythrocyte; details: human red blood cells (erythrocytes)
Summary of the method: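 Human erythrocytes washed twice in isotonic 172 mM Tris-HCl, pH 7.6; peptides dissolved in DMSO, diluted in buffer, two independent 10-step 2-fold series from 256 or 192 μg/mL. HC50 extrapolated as 50% hemolysis concentration.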

Row | Compound | MIC [1] [µM] | selectivity ratio [2] | selectivity ratio [3] | selectivity ratio [4] | IC50 [5] [µM] | MIC [6] [µM] | HC50 at 0.5 h [7] [µM]
1 | CC(C)C[C@@H]1NC(=O)[C@H](CCCNC(=N)N)NC(=O)[C@H](C(C)C)NC(=O)C2=CC3=C4CCCC4=C4C=C(S[C@]4(C)[C@@]3(C)S2)C(=O)[C@H]2CCCN2C(=O)[C@H](CC(C)C)NC(=O)[C@H](CCCNC(=N)N)NC(=O)[C@H](C(C)C)NC(=O)[C@@H]2CCCN2C(=O)[C@@H](Cc2ccccc2)NC1=O | 6 (≈ 8.19 µg/mL) | 1.7 | 0.3 | 0.1 | 35 | 94 (≈ 128 µg/mL) | 10
2 | Cc1sc2cc1C1=C(CCC1)c1cc(sc1C)C(=O)[C@H]1CCCN1C(=O)[C@H](C(C)C)NC(=O)[C@H](CCCN)NC(=O)[C@H](C(C)C)NC(=O)[C@@H]1CCCN1C(=O)[C@@H](Cc1ccccc1)NC(=O)[C@H](C(C)C)NC(=O)[C@H](CCCN)NC(=O)[C@H](CC(=O)NC(C)C)NC2=O | 3 (≈ 3.93 µg/mL) | 51 | 2.3 | 1.6 | 66 | 98 (≈ 128 µg/mL) | 153
3 | CC(C)C(=O)NCC[C@@H]1NC(=O)C2=CC3=C4CCCC4=C4C=C(S[C@]4(C)[C@@]3(C)S2)C(=O)[C@H]2CCCN2C(=O)[C@H](C(C)C)NC(=O)[C@H](CCCN)NC(=O)[C@H](C(C)C)NC(=O)[C@@H]2CCCN2C(=O)[C@@H](Cc2ccccc2)NC(=O)[C@H](C(C)C)NC(=O)[C@H](CCCN)NC1=O | 48 (≈ 63.5 µg/mL) | 8.1 | 2 | 2 | 194 | 194 (≈ 257 µg/mL) | 387
4 | CC[C@H](C)[C@@H]1NC(=O)C2=CC3=C4CCCC4=C4C=C(S[C@]4(C)[C@@]3(C)S2)C(=O)[C@H]2CCCN2C(=O)[C@H](CC(C)C)NC(=O)[C@H](CCCN)NC(=O)[C@H]([C@@H](C)CC)NC(=O)[C@@H]2CCCN2C(=O)[C@H]2CCCN2C(=O)[C@H](CC(C)C)NC(=O)[C@H](CCCN)NC1=O | 6 (≈ 7.55 µg/mL) | 20 | 1.9 | 0.6 | 64 | 203 (≈ 256 µg/mL) | 120
5 | Cc1sc2cc1C1=C(CCC1)c1cc(sc1C)C(=O)[C@H]1CCCN1C(=O)[C@H]([C@@H](C)O)NC(=O)[C@H](C13CC4CC(CC(C4)C1)C3)NC(=O)[C@H](CCCN)NC(=O)[C@@H]1CCCN1C(=O)[C@@H](Cc1ccccc1)NC(=O)[C@H](CCCN)NC(=O)[C@H](C13CC4CC(CC(C4)C1)C3)NC(=O)[C@H](CCCN)NC2=O | 2 (≈ 2.91 µg/mL) | 2 | 0.4 | 0.2 | 9 | 25 (≈ 36.3 µg/mL) | 4
6 | CC(C)[C@@H]1NC(=O)C2=CC3=C4CCCC4=C4C=C(S[C@]4(C)[C@@]3(C)S2)C(=O)[C@H]2CCCN2C(=O)[C@H](C(C)C)NC(=O)[C@H](CCCN)N(C)C(=O)[C@H](C(C)C)NC(=O)[C@@H]2CCCN2C(=O)[C@@H](Cc2ccccc2)N(C)C(=O)[C@H](C(C)C)NC(=O)[C@H](CCCN)NC1=O | 6 (≈ 7.68 µg/mL) | 32 | 1.9 | 1 | 100 | 200 (≈ 256 µg/mL) | 192
7 | CC(C)NC(=O)C[C@@H]1NC(=O)C2=CC3=C4CCCC4=C4C=C(S[C@]4(C)[C@@]3(C)S2)C(=O)[C@H]2CCCN2C(=O)[C@H](C(C)C)NC(=O)[C@H](CCCN)NC(=O)[C@H](C(C)C)NC(=O)[C@@H]2CCCN2C(=O)[C@@H](Cc2ccccc2)NC(=O)[C@H](C(C)C)NC(=O)[C@H](CCCN)NC1=O | 49 (≈ 64.2 µg/mL) | 7.8 | 2 | 2 | 196 | 196 (≈ 257 µg/mL) | 391
8 | Cc1sc2cc1C1=C(CCC1)c1cc(sc1C)C(=O)[C@H]1CCCN1C(=O)[C@H](C(C)C)NC(=O)[C@H](CCCN)N(C)C(=O)[C@H](C(C)C)NC(=O)[C@@H]1CCCN1C(=O)[C@@H](Cc1ccccc1)N(C)C(=O)[C@H](C(C)C)NC(=O)[C@H](CCCN)NC(=O)[C@H](C(C)C)NC2=O | 2 (≈ 2.56 µg/mL) | 29.5 | 2.4 | 0.6 | 25 | 100 (≈ 128 µg/mL) | 59
9 | Cc1sc2cc1C1=C(CCC1)c1cc(sc1C)C(=O)[C@H]1CCCN1C(=O)[C@H](CC(C)C)NC(=O)[C@H](CCCNC(=N)N)NC(=O)[C@H](C(C)C)NC(=O)[C@@H]1CCCN1C(=O)[C@@H](Cc1ccccc1)NC(=O)[C@H](CC(C)C)NC(=O)[C@H](CCCNC(=N)N)NC(=O)[C@H](C(C)C)NC2=O | 3 (≈ 4.09 µg/mL) | 0.7 | 0.5 | 0.1 | 4 | 35 (≈ 47.8 µg/mL) | 2
10 | CC(C)[C@@H]1NC(=O)C2=CC3=C4CCCC4=C4C=C(S[C@]4(C)[C@@]3(C)S2)C(=O)[C@H]2CCCN2C(=O)[C@H]([C@@H](C)O)NC(=O)[C@H](CCCN)NC(=O)[C@H](C(C)C)NC(=O)[C@@H]2CCCN2C(=O)[C@@H](Cc2ccccc2)NC(=O)[C@H](C(C)C)NC(=O)[C@H](CCCN)NC1=O | 51 (≈ 64 µg/mL) | 8 | 2.7 | 2 | 153 | 204 (≈ 256 µg/mL) | 408
11 | CC[C@H](C)[C@@H]1NC(=O)c2cc(c(C)s2)C2=C(CCC2)c2cc(sc2C)C(=O)[C@H]2CCCN2C(=O)[C@H](CC(C)C)NC(=O)[C@H](CCCN)NC(=O)[C@H]([C@@H](C)CC)NC(=O)[C@@H]2CCCN2C(=O)[C@H]2CCCN2C(=O)[C@H](CC(C)C)NC(=O)[C@H](CCCN)NC1=O | 2 (≈ 2.52 µg/mL) | 4 | 1.3 | 0.2 | 6 | 51 (≈ 64.2 µg/mL) | 8
12 | C[C@]12SC3=CC1=C1CCCC1=C1C=C(S[C@@]12C)C(=O)[C@H]1CCCN1C(=O)[C@H](CCCCN)NC(=O)[C@H](C12CC4CC(CC(C4)C1)C2)NC(=O)[C@H](CCCN)NC(=O)[C@@H]1CCCN1C(=O)[C@@H](Cc1ccccc1)NC(=O)[C@H](CCCN)NC(=O)[C@H](C12CC4CC(CC(C4)C1)C2)NC(=O)[C@H](CCCN)NC3=O | 3 (≈ 4.44 µg/mL) | 0.3 | 0.1 | 0.1 | 11 | 8 (≈ 11.8 µg/mL) | 1
13 | CC(C)[C@@H]1NC(=O)C2=CC3=C4CCCC4=C4C=C(S[C@]4(C)[C@@]3(C)S2)C(=O)[C@H]2CCCN2C(=O)[C@H](Cc2ccc(O)cc2)NC(=O)[C@H](CCCN)NC(=O)[C@H](C(C)C)NC(=O)[C@@H]2CCCN2C(=O)[C@@H](Cc2ccccc2)NC(=O)[C@H](Cc2ccc(O)cc2)NC(=O)[C@H](CCCN)NC1=O | 3 (≈ 4.14 µg/mL) | 3.7 | 0.1 | 0.1 | 137 | 92 (≈ 127 µg/mL) | 11
14 | C[C@@H](O)[C@@H]1NC(=O)[C@H](C23CC4CC(CC(C4)C2)C3)NC(=O)[C@H](CCCN)NC(=O)[C@@H]2CCCN2C(=O)[C@@H](Cc2ccccc2)NC(=O)[C@H](CCCN)NC(=O)[C@H](C23CC4CC(CC(C4)C2)C3)NC(=O)[C@H](CCCN)NC(=O)C2=CC3=C4CCCC4=C4C=C(S[C@]4(C)[C@@]3(C)S2)C(=O)[C@H]2CCCN2C1=O | 2 (≈ 2.91 µg/mL) | 6.5 | 1.2 | 0.1 | 11 | 13 (≈ 18.9 µg/mL) | 13
15 | CC[C@H](C)[C@@H]1NC(=O)C2=CC3=C4CCCC4=C4C=C(S[C@]4(C)[C@@]3(C)S2)C(=O)[C@H]2CCCN2C(=O)[C@H]([C@@H](C)CC)NC(=O)[C@H](CCCN)NC(=O)[C@H](CC(C)C)NC(=O)[C@H](CC(C)C)N(C)C(=O)[C@@H](Cc2ccccc2)NC(=O)[C@H]([C@@H](C)CC)NC(=O)[C@H](CCCN)NC1=O | 3 (≈ 4.02 µg/mL) | 9 | 1.1 | 0.1 | 25 | 191 (≈ 256 µg/mL) | 27
16 | Cc1sc2cc1C1=C(CCC1)c1cc(sc1C)C(=O)[C@H]1CCCN1C(=O)[C@H](C(C)C)NC(=O)[C@H](CCCN)NC(=O)[C@H](C(C)C)NC(=O)[C@@H]1CCCN1C(=O)[C@@H](Cc1ccccc1)NC(=O)[C@H](C(C)C)NC(=O)[C@H](CCCN)NC(=O)[C@H](CCNC(=O)C(C)C)NC2=O | 3 (≈ 3.97 µg/mL) | 56.7 | 4.7 | 1.8 | 36 | 97 (≈ 128 µg/mL) | 170
17 | Cc1sc2cc1C1=C(CCC1)c1cc(sc1C)C(=O)[C@H]1CCCN1C(=O)[C@H](CCCCN)NC(=O)[C@H](C13CC4CC(CC(C4)C1)C3)NC(=O)[C@H](CCCN)NC(=O)[C@@H]1CCCN1C(=O)[C@@H](Cc1ccccc1)NC(=O)[C@H](CCCN)NC(=O)[C@H](C13CC4CC(CC(C4)C1)C3)NC(=O)[C@H](CCCN)NC2=O | 3 (≈ 4.44 µg/mL) | 0.3 | 0.1 | 0.1 | 11 | 16 (≈ 23.7 µg/mL) | 1
